Laboratory results: ChEMBL document CHEMBL1149171, “Development of orally bioavailable bicyclic pyrazolones as inhibitors of tumor necrosis factor-alpha production” (J Med Chem, 2004)
In brackets after ≈: the same amount, converted by molar mass.

Tests used:
[1] = Solubility was determined; format: ADME, Rattus norvegicus
Summary of the method: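 Shake-flask method in 50 mM phosphate buffer, pH 7.4, ionic strength 0.15 M, with 24 h equilibration. Supernatant was centrifuged and filtered, diluted with acetonitrile, and quantified by UV-vis against calibration standards in 1:1 acetonitrile/buffer.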

[2] = Oral bioavailability in rat; format: ADME, organism-based; settings: in vivo
[3] = Metabolism was measured as percent loss at 4 hr in rat hepatocytes; format: ADME, Hepatocyte; settings: read-out: Metabolism
Summary of the method: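 Plated Sprague-Dawley rat hepatocytes on matrigel at 37 °C, 0.25 µM compound, in triplicate. Samples taken at 0, 2 and 4 h and pooled across compounds after incubation, with internal standard added. Analysis by reverse-phase HPLC/MS/MS. Analyte/internal-standard area ratio at 4 h divided by the 0 h ratio gives percent loss.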

[4] = biological target: Cyclin-dependent kinase 1/cyclin B (Homo sapiens) (UniProt P06493+P14635+Q8WWL7+O95067); assay: Inhibition of Cyclin-dependent kinase 1-cyclin B at 1 uM; format: protein-complex assay; set-up: scale not given: the % may be the effect or the level left
Summary of the method: (§1)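 Kinase selectivity panel. Each kinase tested with compound at 1 µM and ATP at its K_m, in triplicate. Activity is given as a percentage of control incubations; SD typically 10%.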

[5] = biological target: Mitogen-activated protein kinase 1 (Homo sapiens) (UniProt P28482); assay: Inhibition of ERK2/MAPK2 kinase at 1 uM; set-up: scale not given: the % may be the effect or the level left; summary of the method: as §1
[6] = biological target: Glycogen synthase kinase-3 beta (Homo sapiens) (UniProt P49841); assay: Inhibition of Glycogen synthase kinase-3 beta at 1 uM; set-up: scale not given: the % may be the effect or the level left; summary of the method: as §1
[7] = Inhibition of MAPK1/IKKB kinase at 1 uM; set-up: scale not given: the % may be the effect or the level left
Summary of the method: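 Kinase panel, tested at 1 µM compound with ATP at its K_m, in triplicate. Activity is expressed as a percentage of that in control incubations.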

[8] = biological target: MAP kinase-activated protein kinase 2 (Homo sapiens) (UniProt P49137); assay: Inhibition of MAPKAP-K2 kinase at 1 uM; set-up: scale not given: the % may be the effect or the level left; summary of the method: as §1
[9] = biological target: T1, Dual specificity mitogen-activated protein kinase kinase 4 (Homo sapiens) (UniProt P45985); assay: Inhibition of MKK4/SKK1 kinase at 1 uM; set-up: scale not given: the % may be the effect or the level left; summary of the method: as §1
T1 sequence (whole entry): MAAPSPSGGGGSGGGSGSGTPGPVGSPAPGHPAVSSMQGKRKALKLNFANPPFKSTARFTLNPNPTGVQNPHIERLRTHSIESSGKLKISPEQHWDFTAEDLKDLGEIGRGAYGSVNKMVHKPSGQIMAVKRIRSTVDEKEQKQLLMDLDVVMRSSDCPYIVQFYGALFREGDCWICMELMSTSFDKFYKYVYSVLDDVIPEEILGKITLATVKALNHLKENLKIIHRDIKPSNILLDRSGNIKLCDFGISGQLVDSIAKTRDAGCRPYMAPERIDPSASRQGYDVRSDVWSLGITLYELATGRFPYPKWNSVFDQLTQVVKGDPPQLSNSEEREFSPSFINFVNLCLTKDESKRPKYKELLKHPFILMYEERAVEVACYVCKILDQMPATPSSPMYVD

[10] = biological target: Mitogen-activated protein kinase 3 (Homo sapiens) (UniProt P27361); assay: Inhibition of Mitogen-activated protein kinase 3 kinase at 1 uM; set-up: scale not given: the % may be the effect or the level left; summary of the method: as §1
[11] = biological target: MAP kinase p38 (Homo sapiens, UniProt O15264+Q15759+Q16539+P53778); assay: Inhibition of human Mitogen-activated protein kinase p38; format: protein assay
[12] = biological target: RAC-alpha serine/threonine-protein kinase (Homo sapiens) (UniProt P31749); assay: Inhibition of Protein kinase B alpha (Akt) at 1 uM; set-up: scale not given: the % may be the effect or the level left; summary of the method: as §1
[13] = biological target: RAF proto-oncogene serine/threonine-protein kinase (Homo sapiens) (UniProt P04049); assay: Inhibition of RAF proto-oncogene serine/threonine-protein kinase at 1 uM; set-up: scale not given: the % may be the effect or the level left; summary of the method: as §1
[14] = biological target: Mitogen-activated protein kinase 9 (Homo sapiens) (UniProt P45984); assay: Inhibition of c-Jun N-terminal kinase 2-alpha 2 at 1 uM; set-up: scale not given: the % may be the effect or the level left; summary of the method: as §1
[15] = biological target: Mitogen-activated protein kinase 10 (Homo sapiens) (UniProt P53779); assay: Inhibition of c-Jun N-terminal kinase 3 at 1 uM; set-up: scale not given: the % may be the effect or the level left; summary of the method: as §1
[16] = biological target: Mitogen-activated protein kinase 8 (Homo sapiens) (UniProt P45983); assay: Inhibition of c-Jun N-terminal kinase 1-alpha 1 at 1 uM; set-up: scale not given: the % may be the effect or the level left; summary of the method: as §1
[17] = biological target: Tyrosine-protein kinase Lck (Homo sapiens) (UniProt P06239); assay: Inhibition of p56 Lck tyrosine kinase at 1 uM; set-up: scale not given: the % may be the effect or the level left; summary of the method: as §1
[18] = biological target: Cyclin-dependent kinase 2/cyclin A (Homo sapiens) (UniProt P24941+P20248+P78396); assay: Inhibition of Cyclin-dependent kinase 2-cyclin A at 1 uM; format: protein-complex assay; set-up: scale not given: the % may be the effect or the level left; summary of the method: as §1
[19] = biological target: Dual specificity mitogen-activated protein kinase kinase 1 (MEK1, MAP2K1) (Homo sapiens) (UniProt Q02750); assay: Inhibition of Dual specificity mitogen activated protein kinase kinase 1 at 1 uM; set-up: scale not given: the % may be the effect or the level left
[20] = biological target: Mitogen-activated protein kinase 3 (Homo sapiens) (UniProt P27361); assay: Inhibition of Mitogen-activated protein kinase 3 at 1 uM; set-up: scale not given: the % may be the effect or the level left; summary of the method: as §1

Chain of RAF proto-oncogene serine/threonine-protein kinase (Homo sapiens) (P04049 whole entry): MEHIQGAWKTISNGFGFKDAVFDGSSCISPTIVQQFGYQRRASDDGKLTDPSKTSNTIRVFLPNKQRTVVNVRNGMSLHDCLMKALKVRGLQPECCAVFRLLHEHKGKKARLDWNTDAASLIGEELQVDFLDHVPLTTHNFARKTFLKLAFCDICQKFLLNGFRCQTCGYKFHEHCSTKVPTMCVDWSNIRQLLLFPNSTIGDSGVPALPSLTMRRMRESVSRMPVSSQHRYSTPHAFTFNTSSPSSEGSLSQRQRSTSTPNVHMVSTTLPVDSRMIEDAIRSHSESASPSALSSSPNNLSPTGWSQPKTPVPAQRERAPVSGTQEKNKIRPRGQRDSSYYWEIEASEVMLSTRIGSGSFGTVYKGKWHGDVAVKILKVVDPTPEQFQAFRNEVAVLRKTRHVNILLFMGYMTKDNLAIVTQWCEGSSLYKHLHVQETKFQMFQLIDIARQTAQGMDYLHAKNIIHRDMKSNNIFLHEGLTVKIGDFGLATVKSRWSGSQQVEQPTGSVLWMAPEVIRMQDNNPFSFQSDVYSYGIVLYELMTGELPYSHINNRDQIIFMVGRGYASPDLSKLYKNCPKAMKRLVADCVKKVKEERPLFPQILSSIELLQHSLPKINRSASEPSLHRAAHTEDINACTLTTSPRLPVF
Chain of Mitogen-activated protein kinase 3 (Homo sapiens) (P27361 whole entry): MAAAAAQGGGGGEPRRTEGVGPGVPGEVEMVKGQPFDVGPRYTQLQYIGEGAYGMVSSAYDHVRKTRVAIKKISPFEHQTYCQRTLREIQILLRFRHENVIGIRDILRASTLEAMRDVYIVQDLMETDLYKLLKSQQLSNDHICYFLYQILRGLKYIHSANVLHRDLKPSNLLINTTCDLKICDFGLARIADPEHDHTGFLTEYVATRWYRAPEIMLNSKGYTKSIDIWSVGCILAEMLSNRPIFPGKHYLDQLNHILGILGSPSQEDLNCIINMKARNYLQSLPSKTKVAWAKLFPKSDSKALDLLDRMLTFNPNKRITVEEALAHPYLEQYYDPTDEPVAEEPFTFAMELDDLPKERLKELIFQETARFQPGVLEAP
Chain of Mitogen-activated protein kinase 9 (Homo sapiens) (P45984 whole entry, looked up): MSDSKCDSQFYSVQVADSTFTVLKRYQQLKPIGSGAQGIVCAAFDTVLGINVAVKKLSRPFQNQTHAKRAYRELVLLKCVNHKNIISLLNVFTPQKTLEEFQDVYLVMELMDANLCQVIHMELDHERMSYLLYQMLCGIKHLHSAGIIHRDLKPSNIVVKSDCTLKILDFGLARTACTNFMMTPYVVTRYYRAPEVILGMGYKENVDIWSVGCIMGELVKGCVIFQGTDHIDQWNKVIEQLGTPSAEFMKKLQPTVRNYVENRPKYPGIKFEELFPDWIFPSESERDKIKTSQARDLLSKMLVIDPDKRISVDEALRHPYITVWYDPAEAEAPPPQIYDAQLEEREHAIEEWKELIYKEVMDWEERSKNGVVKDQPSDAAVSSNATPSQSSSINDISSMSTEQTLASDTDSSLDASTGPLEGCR
Chain of Dual specificity mitogen-activated protein kinase kinase 1 (MEK1, MAP2K1) (Homo sapiens) (Q02750 whole entry, looked up): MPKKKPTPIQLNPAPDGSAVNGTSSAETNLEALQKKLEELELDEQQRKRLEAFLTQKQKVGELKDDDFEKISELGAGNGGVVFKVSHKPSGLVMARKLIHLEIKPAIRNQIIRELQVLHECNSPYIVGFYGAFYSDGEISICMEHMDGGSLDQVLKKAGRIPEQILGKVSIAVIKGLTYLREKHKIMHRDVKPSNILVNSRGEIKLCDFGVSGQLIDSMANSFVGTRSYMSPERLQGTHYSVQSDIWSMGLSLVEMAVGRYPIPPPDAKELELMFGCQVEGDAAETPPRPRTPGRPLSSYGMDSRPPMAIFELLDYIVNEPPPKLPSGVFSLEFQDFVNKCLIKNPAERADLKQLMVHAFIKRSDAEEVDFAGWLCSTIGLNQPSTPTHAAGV
Chain of Mitogen-activated protein kinase 10 (Homo sapiens) (P53779 whole entry): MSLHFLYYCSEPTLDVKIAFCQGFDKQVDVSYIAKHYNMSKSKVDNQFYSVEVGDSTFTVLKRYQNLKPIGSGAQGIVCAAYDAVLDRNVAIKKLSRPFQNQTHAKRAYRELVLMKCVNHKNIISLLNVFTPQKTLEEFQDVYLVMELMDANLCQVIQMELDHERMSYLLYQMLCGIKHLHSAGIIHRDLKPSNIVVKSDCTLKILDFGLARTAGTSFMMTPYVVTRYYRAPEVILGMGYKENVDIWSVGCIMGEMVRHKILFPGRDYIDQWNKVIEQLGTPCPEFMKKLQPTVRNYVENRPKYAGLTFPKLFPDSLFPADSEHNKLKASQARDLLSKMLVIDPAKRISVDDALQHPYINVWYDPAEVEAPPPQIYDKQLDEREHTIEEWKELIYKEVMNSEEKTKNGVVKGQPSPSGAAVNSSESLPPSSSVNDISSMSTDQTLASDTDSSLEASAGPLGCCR
Chain of Mitogen-activated protein kinase 1 (Homo sapiens) (P28482 whole entry): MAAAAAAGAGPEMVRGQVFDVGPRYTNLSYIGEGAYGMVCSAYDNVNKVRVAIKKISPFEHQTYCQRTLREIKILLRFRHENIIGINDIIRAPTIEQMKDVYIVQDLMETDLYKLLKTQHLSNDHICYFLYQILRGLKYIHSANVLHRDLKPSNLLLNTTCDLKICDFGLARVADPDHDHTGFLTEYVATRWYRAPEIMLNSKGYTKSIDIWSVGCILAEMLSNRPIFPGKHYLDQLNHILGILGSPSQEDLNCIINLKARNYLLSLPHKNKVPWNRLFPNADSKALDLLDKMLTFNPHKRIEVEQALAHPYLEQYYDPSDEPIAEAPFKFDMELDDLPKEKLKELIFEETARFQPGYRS
Chain of RAC-alpha serine/threonine-protein kinase (Homo sapiens) (P31749 whole entry): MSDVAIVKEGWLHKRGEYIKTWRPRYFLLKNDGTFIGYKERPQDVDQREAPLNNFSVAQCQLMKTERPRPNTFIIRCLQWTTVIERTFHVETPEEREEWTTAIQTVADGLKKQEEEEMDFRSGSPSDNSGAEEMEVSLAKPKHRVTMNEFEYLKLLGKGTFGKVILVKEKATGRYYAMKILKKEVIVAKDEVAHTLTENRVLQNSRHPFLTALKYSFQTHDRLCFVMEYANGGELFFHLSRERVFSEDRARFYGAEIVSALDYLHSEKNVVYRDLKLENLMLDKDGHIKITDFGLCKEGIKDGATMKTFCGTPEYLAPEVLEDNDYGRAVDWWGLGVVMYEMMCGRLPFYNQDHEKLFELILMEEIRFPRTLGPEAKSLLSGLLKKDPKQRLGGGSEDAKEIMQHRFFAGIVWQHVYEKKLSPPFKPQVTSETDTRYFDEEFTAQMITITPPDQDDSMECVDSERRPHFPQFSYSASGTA
Chain of Glycogen synthase kinase-3 beta (Homo sapiens) (P49841 whole entry, looked up): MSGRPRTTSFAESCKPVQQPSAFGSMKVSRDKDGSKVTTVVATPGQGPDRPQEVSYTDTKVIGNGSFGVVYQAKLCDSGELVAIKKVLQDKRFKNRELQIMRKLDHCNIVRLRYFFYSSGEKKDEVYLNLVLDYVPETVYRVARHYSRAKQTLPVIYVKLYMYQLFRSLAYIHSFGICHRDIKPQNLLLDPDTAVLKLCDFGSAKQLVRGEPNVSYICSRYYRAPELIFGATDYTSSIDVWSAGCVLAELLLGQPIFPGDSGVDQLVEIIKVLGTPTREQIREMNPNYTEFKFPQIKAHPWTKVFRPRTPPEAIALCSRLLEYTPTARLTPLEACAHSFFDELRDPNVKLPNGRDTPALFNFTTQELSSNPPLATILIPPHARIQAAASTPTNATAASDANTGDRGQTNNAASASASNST
Chain of MAP kinase-activated protein kinase 2 (Homo sapiens) (P49137 whole entry, looked up): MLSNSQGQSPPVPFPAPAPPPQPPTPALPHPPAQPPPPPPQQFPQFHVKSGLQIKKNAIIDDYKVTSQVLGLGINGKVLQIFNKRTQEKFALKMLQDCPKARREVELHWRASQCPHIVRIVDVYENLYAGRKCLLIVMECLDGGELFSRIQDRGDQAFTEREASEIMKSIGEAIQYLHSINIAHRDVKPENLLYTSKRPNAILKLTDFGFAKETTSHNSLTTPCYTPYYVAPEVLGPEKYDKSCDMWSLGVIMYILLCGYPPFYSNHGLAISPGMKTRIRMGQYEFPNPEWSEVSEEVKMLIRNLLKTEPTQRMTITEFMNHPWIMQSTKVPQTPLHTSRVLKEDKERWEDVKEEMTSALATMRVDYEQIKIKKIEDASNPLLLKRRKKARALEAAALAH
Chain of Mitogen-activated protein kinase 8 (Homo sapiens) (P45983 whole entry): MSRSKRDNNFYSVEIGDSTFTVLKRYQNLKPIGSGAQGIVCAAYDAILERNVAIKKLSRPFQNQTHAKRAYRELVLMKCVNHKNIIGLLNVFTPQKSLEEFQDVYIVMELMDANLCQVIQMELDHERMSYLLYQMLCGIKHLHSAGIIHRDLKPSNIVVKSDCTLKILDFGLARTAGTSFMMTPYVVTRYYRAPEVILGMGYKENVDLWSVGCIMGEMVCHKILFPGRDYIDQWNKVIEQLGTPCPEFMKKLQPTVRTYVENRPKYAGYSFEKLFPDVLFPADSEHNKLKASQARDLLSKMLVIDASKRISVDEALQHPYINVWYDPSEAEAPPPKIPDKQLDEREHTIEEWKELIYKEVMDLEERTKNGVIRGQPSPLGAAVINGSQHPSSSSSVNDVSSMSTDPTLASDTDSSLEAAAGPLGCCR
Chain of Tyrosine-protein kinase Lck (Homo sapiens) (P06239 2-509 limits assumed): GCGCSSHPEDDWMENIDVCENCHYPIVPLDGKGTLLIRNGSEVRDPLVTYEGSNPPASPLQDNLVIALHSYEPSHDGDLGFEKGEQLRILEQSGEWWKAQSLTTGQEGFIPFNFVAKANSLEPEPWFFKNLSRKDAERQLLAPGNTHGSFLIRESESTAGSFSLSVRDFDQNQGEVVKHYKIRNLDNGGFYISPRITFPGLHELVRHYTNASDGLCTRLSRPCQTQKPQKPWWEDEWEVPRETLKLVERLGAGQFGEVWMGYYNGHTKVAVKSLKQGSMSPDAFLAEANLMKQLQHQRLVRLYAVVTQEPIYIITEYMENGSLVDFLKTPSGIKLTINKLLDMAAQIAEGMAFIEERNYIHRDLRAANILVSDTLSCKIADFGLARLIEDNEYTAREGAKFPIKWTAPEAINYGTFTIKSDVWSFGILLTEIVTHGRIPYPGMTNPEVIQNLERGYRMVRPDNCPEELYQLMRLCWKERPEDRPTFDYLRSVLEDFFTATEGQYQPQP

| Compound | solubility [1] | bioavailability [2] | metabolised at 4 h [3] | Activity [4] | Activity [5] | Activity [6] | Activity [7] | Activity [8] | Activity [9] | Activity [10] | IC50 [11] | Activity [12] | Activity [13] | Activity [14] | Activity [15] | Activity [16] | Activity [17] | Activity [18] | Activity [19] | Activity [20] |
| --- | --- | --- | --- | --- | --- | --- | --- | --- | --- | --- | --- | --- | --- | --- | --- | --- | --- | --- | --- | --- |
| CC[C@H](C)Nc1nccc(-c2c(-c3ccc(F)cc3)c(=O)n3n2CCC3)n1 | 460 µg/mL (≈ 1250 µM) | 10% | 60% | – | – | – | – | – | – | – | – | – | – | – | – | – | – | – | – | – |
| C[C@H](Nc1nccc(-c2c(-c3ccc(F)cc3)c(=O)n3n2CCC3)n1)C(C)(C)O | 1850 µg/mL (≈ 4650 µM) | 25% | 29% | 99% | 108% | 99% | 111% | 112% | 117% | 9% | 54 nM | 119% | 91% | 73% | 36% | 105% | 141% | 101% | 95% | – |
| COC[C@H](C)Nc1nccc(-c2c(-c3ccc(F)cc3)c(=O)n3n2CCC3)n1 | 840 µg/mL (≈ 2190 µM) | 63% | < 5% | 96% | 98% | 72% | – | 113% | 90% | 96% | 27 nM | 89% | 55% | 8% | 5% | 65% | – | 108% | 102% | – |
| O=c1c(-c2ccc(F)cc2)c(-c2ccnc(NCc3ccccc3)n2)n2n1CCC2 | 100 µg/mL (≈ 249 µM) | 18% | 46% | – | – | – | – | – | – | – | – | – | – | – | – | – | – | – | – | – |
| C[C@H](Nc1nccc(-c2c(-c3ccc(F)cc3)c(=O)n3n2CCC3)n1)c1ccccc1 | 200 µg/mL (≈ 481 µM) | 29% | 50% | 95% | 80% | 101% | – | 91% | 166% | – | 8 nM | 98% | 61% | 8% | 4% | 52% | 161% | 117% | 99% | 82% |
